Here are results for 18 compounds from PubChem BioAssay.

A short description of assay [1]: S. cerevisiae growth inhibition in permissive medium (OD615), pilot counter-assay for S. cerevisiae lifespan shortening project, permissive growth control (AID 705;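 active means growth inhibition above 25% in both replicates, a cutoff set 3 SD above the mean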). Conditions: OD615, 24 h, at 10 µM, hits give high values. In short, it runs like this:
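System: S. cerevisiae with engineered DeaD lifespan system. Medium: SC raffinose/galactose permissive medium. Doses: single compound dose of 10 µM, 0.25% DMSO final. Schedule: 24 h exposure, 30 °C. Measured by: OD615 turbidity read. Read-out: growth inhibition.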

Assay [2] can be described thus: S. cerevisiae growth inhibition in restrictive medium, OD615, pilot screen, restrictive growth control, yeast lifespan reduction project (AID 706;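 active means growth inhibition above a set limit, 3 SD over mean compound inhibition, in both replicates, cut at about 43% in these data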;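 further: modified DeaD lifespan yeast strain shifted to restrictive glucose medium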). Conditions: OD615, 48 h, at 10 µM, hits give high values. The method, boiled down:
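Assay system – genetically modified Saccharomyces cerevisiae, DeaD replicative lifespan assay strain · Medium – CSMM-D glucose medium · Doses – 10 µM compound, 0.25% DMSO · Times – 4 h pre-incubation, 48 h exposure at 30 °C · Signal – optical density at 615 nm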

Assay [3] is described as follows: doxorubicin toxicity protection in MRP-1 cells – H69AR cells, CellTiter-Glo, duplicate, MRP-1 activator project, pilot screen (AID 807;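 active means viability increase at or above a cutoff of the median across tested compounds plus 3 SD, cut at about 8.5% in these data, passing the limit was not always enough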;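 further: compound pretreatment 18-22 h then 72 h combined with doxorubicin; 0% = doxorubicin alone and 100% = vehicle without doxorubicin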). The note with it: H69AR viability with doxorubicin, CellTiter-Glo luminescence; at 10 µM; hits give high values. On the technique in general: Cellular ATP, detected with luciferase, serves as a proxy for viable cell number.
Assay [4] is described as follows: viability of HCT116 without oncogenic beta-catenin – human colon tumor cells, pilot screen (AID 823).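 Further: 0% = wells killed by 20 µM Hyamine and 100% = untreated DMSO cell wells.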 The note with it: HCT116 beta-catenin knockout viability, CellTiter-Glo, 60 h; at 10 µM; hits give low values.
Assay [5] can be described thus: viability of PTEN-null HCT116 cells – cell-based, HCT116 clonal line, CellTiter-Glo, pilot screen (AID 824;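 active means viability at or below 27.92% in each of two runs, the all-compound median minus 4 SD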;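 further: 0% = 20 µM Hyamine control and 100% = vehicle cell control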). The note with it: HCT116 PTEN-deleted viability, 60 h, at 10 µM, hits give low values.
A short description of assay [6]: RAM pathway blockade in budding yeast – dse1pr::URA3 reporter, 5-FOA selection, pilot screen (AID 869;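 active means inhibition over a set limit, the all-compound mean plus 3 SD, in both replicate runs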;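 further: 0% = DMSO wells with no growth and 100% = 10 µM 1-NA-PP1 with full growth; RAM network block rescues cells from 5-FOA so hits raise OD615 growth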). The note with it: S. cerevisiae dse1pr::URA3 5-FOA growth, OD615, 2 d; at 10 µM; hits give high values; strain carries analog-sensitive mutant Cbk1 kinase.
The nature of assay [7]: RAM signaling pathway blockade in yeast – S. cerevisiae, Pdr1DBD-CYC8 efflux-inhibited sensitized strain, primary screen (AID 1298;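 active means RAM network inhibition above 8.4% in each of two replicates, 3 SD over the compound average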;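 further: 0% = DMSO untreated cells without growth and 100% = 10 µM 1-NA-PP1 full growth; higher means more yeast growth rescued from 5-FOA killing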). Conditions: S. cerevisiae cbk1-as DSE1-URA3 strain, 5-FOA growth OD615, 2 d; at 50 µM; hits give high values.

The structures appear in SMILES notation. Unmarked numbers belong to inactive results. Inconclusive results are not listed. Activity calls are given as the source filed them.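 How the source made its calls, unless noted: active means cell viability at or below a set limit in both duplicate runs, the limit being the all-compound median minus 4 SD (cut at about 23% in these data, passing the limit was not always enough); inconclusive means no clear call, values can overlap the other calls; inactive means the rest.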

`Cc1oc2c(c1C(=O)NC(Cc1c[nH]c3ccccc13)C(=O)O)CCCC2` (stereo unspecified): the values for the growth inhibition in assay [1] and in assay [2] were -8.56% and -5.62%, respectively. In assay [3], the viability increase is -3.61%. In addition, the figures for the viability in assay [4] and in assay [5] were 100% and 97.6%, respectively. For the same compound, the inhibition in assay [6] was 1.37%. Besides, the RAM network inhibition in assay [7] is 0.1%.
In the case of `CCCC(=O)NCCCc1nc2ccccc2[nH]1`, the figures for the growth inhibition in assay [1] and in assay [2] were -8.81% and -14.7%, respectively. In addition, the viability increase in assay [3] was 1.33%. Besides, the viability in assay [4] was 108%; in assay [5], 100%. Also, the inhibition in assay [6] is 1.45%. Further, the RAM network inhibition in assay [7] is 2.55%.
Consider `COC(=O)c1ccc2c(c1)NC(=O)C1CCCN21` (stereo unspecified), for which the growth inhibition in assay [1] was 7.72%; in assay [2] it was 12.4%. The viability increase in assay [3] is -0.72%. Besides, the viability in assay [4] was 91.2%; in assay [5], 89.8%. Moreover, the inhibition in assay [6] was 0.305%. For the same compound, in assay [7], the RAM network inhibition was -1.29%.
As for `CCOC(=O)c1sc(NC(=O)c2cccnc2)nc1C`, the growth inhibition in assay [1] was -7.2%; in assay [2], -2%. Besides, in assay [3], the viability increase is -3.19%. Moreover, the viability was 102% in assay [4] and 97.7% in assay [5]. The inhibition in assay [6] was 1.7%. The RAM network inhibition in assay [7] was 1.1%.
With `C=CCNc1nc2c(c(=O)n(C)c(=O)n2C)n1Cc1ccc(F)cc1`, the growth inhibition in assay [1] was -0.85%; in assay [2], -2.67%. Also, the viability increase in assay [3] was -2.03%. Further, the figures for the viability in assay [4] and in assay [5] were 63.3% and 66.9%, respectively. In assay [6], the inhibition is 0.835%. The RAM network inhibition in assay [7] was 2.3%.
As for `O=C(Nc1scc(-c2cccs2)c1C(=O)O)c1cccs1`, the figures for the growth inhibition in assay [1] and in assay [2] were -11.8% and -9.07%, respectively. In addition, the viability increase in assay [3] is 3.64%. Also, the viability in assay [4] was 103%; in assay [5], 105%. Further, the inhibition in assay [6] is 1.41%. The RAM network inhibition in assay [7] was 0.42%.
Turning to `Cn1c(CSc2nc3ccccc3s2)n[nH]c1=S`, the growth inhibition in assay [1] was -6.41%; in assay [2] it was 1.9%. The viability increase in assay [3] was -3.16%. Further, the viability is 96.9% in assay [4] and 94.6% in assay [5]. The inhibition in assay [6] was 0.23%. Moreover, the RAM network inhibition in assay [7] was 0.95%.
For `CCCC(=O)C1=C(O)C(C(=O)OC)C(C)(C)CC1=Nc1ccncc1` (stereo unspecified), the results for the growth inhibition in assay [1] and in assay [2] were 0.755% and 9.75%, respectively. Moreover, in assay [3], the viability increase is -2.84%. Also, the viability in assay [4] was 96.7%; in assay [5] it was 94.6%. In assay [6], the inhibition was 0.73%. In assay [7], the RAM network inhibition is 0.11%.
`CCOc1ncccc1C(=O)OCC(=O)Nc1cc(C(=O)OC)ccc1C(=O)OC`: the growth inhibition in assay [1] is -16.9%; in assay [2], -12.9%. Moreover, the viability increase in assay [3] is -2.69%. Besides, the figures for the viability in assay [4] and in assay [5] were 90.1% and 92.4%, respectively. Also, the inhibition in assay [6] was 2.11%. For the same compound, the RAM network inhibition in assay [7] was 5.66%.
Regarding `CCOC(=O)c1c(N)sc(C(=O)N2CCCCCC2)c1C`, the figures for the growth inhibition in assay [1] and in assay [2] were -20.4% and -21.8%, respectively. Also, the viability increase in assay [3] is 0.25%. For the same compound, the viability in assay [4] was 96.7%; in assay [5], 91.2%. Also, in assay [6], the inhibition is -0.305%. Moreover, in assay [7], the RAM network inhibition was -0.21%.
For the compound `C=CCOc1cccc(C2c3c(oc4ccccc4c3=O)C(=O)N2c2ccccn2)c1` (stereo unspecified), the growth inhibition in assay [1] was -8.5%; in assay [2], -8.1%. Also, the viability increase in assay [3] was -4.17%. Moreover, the viability in assay [4] is 79.7%; in assay [5] it was 81.6%. In addition, the inhibition in assay [6] was 2.12%. The RAM network inhibition in assay [7] is 9.18%.
As for `COc1ccc(Cc2nc(-c3ccc(-n4cccc4)cc3)no2)cc1OC`, the growth inhibition in assay [1] is -2.5%; in assay [2] it was -10.8%. Besides, the viability increase in assay [3] was 2.61%. Also, the figures for the viability in assay [4] and in assay [5] were 28% and 54.7%, respectively. Further, in assay [6], the inhibition was 4.33%. For the same compound, in assay [7], the RAM network inhibition was 9.02%.
Turning to `COc1ccc(OC)c(S(=O)(=O)NCCc2cn3ccsc3n2)c1`, the growth inhibition is -6.71% in assay [1] and -11.5% in assay [2]. Further, the viability increase in assay [3] was -2.28%. Also, the viability in assay [4] is 105%; in assay [5], 103%. Besides, in assay [6], the inhibition was 3.81%. For the same compound, the RAM network inhibition in assay [7] is 3.59%.
Regarding `Cc1cc(NS(=O)(=O)c2ccccc2)c(C)c(Cl)c1O`, the growth inhibition was -8.22% in assay [1] and -15.3% in assay [2]. Further, in assay [3], the viability increase was -4.31%. For the same compound, the figures for the viability in assay [4] and in assay [5] were 1.97% (active) and 3.14% (active), respectively. The inhibition in assay [6] is 2.38%. Moreover, in assay [7], the RAM network inhibition was 6.4%.
In the case of `CCOC(=O)N1CCN(C(=O)CCSc2ccccc2)CC1`, the growth inhibition is 2.04% in assay [1] and 2.15% in assay [2]. In assay [3], the viability increase was 0.84%. Besides, the figures for the viability in assay [4] and in assay [5] were 99.7% and 97%, respectively. Moreover, the inhibition in assay [6] is 0.07%. Besides, the RAM network inhibition in assay [7] was 0.95%.
For `O=C(C1CCC(CNc2c(N3CCCCC3)c(=O)c2=O)CC1)N1CCCCC1` (stereo unspecified), the growth inhibition was -8.65% in assay [1] and -19.7% in assay [2]. Besides, the viability increase in assay [3] is -1.79%. Moreover, the viability is 94.3% in assay [4] and 93.6% in assay [5]. Further, the inhibition in assay [6] is 1.09%. The RAM network inhibition in assay [7] was 7.26%.
For the compound `Cc1[nH]c(C)c2c(=O)n(-c3ccccc3)ncc12`, the growth inhibition was -19.9% in assay [1] and -17.5% in assay [2]. Further, in assay [3], the viability increase is 0.12%. Moreover, the values for the viability in assay [4] and in assay [5] were 101% and 102%, respectively. In addition, the inhibition in assay [6] is 1.31%. In addition, the RAM network inhibition in assay [7] was 2.55%.
For the compound `COc1ccc(-c2nc(C#N)c(NCCN(C)C)o2)cc1`, the values for the growth inhibition in assay [1] and in assay [2] were -5.38% and -5.11%, respectively. In addition, the viability increase in assay [3] is -0.95%. In addition, the viability in assay [4] is 101%; in assay [5], 97.5%. The inhibition in assay [6] is 0.355%. Besides, in assay [7], the RAM network inhibition was 3.09%.

A word on the viability: it is a read-out of living cells in per cent, often relative to untreated cells. What is called inhibition is the relative decrease from the control value, in per cent.
